Drawing on ChEMBL document CHEMBL4251658, “Cytotoxic and Noncytotoxic Metabolites from Teratosphaeria sp. FL2137, a Fungus Associated with Pinus clausa” (J Nat Prod, 2018), this text covers IC50 for three molecules.

What all share (assay type): functional, cell-based
For one test, the system named is SF-268. The test can be described thus: Cytotoxicity against human SF268 cells by resazurin dye based Alamar blue assay. Summed up:
(§1)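 Resazurin-based colorimetric (Alamar Blue) read-out of in vitro cytotoxicity in human cancer lines: NCI-H460 non-small-cell lung, SF-268 CNS glioma, MCF-7 breast, PC-3M metastatic prostate adenocarcinoma, MDA-MB-231 breast adenocarcinoma. Doxorubicin served as positive control and DMSO as negative control. Run in triplicate. Compounds tested up to 5.0 μM; IC50 values derived.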
A general note: Resazurin is reduced to fluorescent resorufin, in cell work by metabolically active cells.

In the next test the test system is PC-3M. The experiment in a line: Cytotoxicity against human PC3M cells by resazurin dye based Alamar blue assay. The essentials: as §1
The test system of a further test is MDA-MB-231. The test can be described thus: Cytotoxicity against human MDA-MB-231 cells by resazurin dye based Alamar blue assay. Summed up: as §1
A further test deals with MCF7. The experiment in a line: Cytotoxicity against human MCF7 cells by resazurin dye based Alamar blue assay. Summed up: as §1
The next test concerns NCI-H460. The experiment in a line: Cytotoxicity against human NCI-H460 cells by resazurin dye based Alamar blue assay. The essentials: as §1

As for `COc1cc(O)c2c(c1)C(=O)C(C)=CC2=O`, the IC50 is greater than 5 µM in the test on SF-268; 4.9 µM in the test on PC-3M; 1.2 µM in the test with MDA-MB-231; 3.1 µM in the test on MCF7; greater than 5 µM with NCI-H460.
Regarding `COc1cccc2c1C(=O)c1c(O)c3c(c(O)c1C2=O)C[C@@](O)(C(=O)CO)C[C@@H]3O[C@H]1C[C@H](N)[C@H](O)[C@H](C)O1` [DOXORUBICIN], the IC50 in the test on PC-3M amounted to 0.2 µM; in the test with MDA-MB-231 it was 0.6 µM; with NCI-H460, 0.4 µM.
For `COc1cc(O)c2c(c1)C(=O)c1cocc1C2=O` [MONOSPORASCONE], the 50% inhibitory concentration (IC50) is greater than 5 µM with SF-268; greater than 5 µM in the test with PC-3M; 3.8 µM with MDA-MB-231; greater than 5 µM with MCF7; greater than 5 µM in the test with NCI-H460.

The IC50 is the concentration at which inhibition is half-maximal. A high value points to weaker potency.
